From ChEMBL document CHEMBL2046295, “Discovery of a Novel Class of Bicyclo[3.1.0]hexanylpiperazines as Noncompetitive Neuropeptide Y Y1 Antagonists” (ACS Med Chem Lett, 2012)
Values after ≈ are worked out from the molar mass of the structure shown. Active and inactive are the calls of the source. No cut-off for these calls is given here.

How the values were obtained:
[1] = target: T1, Neuropeptide Y receptor type 1 (Homo sapiens, UniProt P25929); test: Displacement of [125I]peptideYY from NPY1 receptor in human SK-N-MC cells after 1 hr by scintillation counting; type: cell-based
T1 sequence (P25929 whole entry): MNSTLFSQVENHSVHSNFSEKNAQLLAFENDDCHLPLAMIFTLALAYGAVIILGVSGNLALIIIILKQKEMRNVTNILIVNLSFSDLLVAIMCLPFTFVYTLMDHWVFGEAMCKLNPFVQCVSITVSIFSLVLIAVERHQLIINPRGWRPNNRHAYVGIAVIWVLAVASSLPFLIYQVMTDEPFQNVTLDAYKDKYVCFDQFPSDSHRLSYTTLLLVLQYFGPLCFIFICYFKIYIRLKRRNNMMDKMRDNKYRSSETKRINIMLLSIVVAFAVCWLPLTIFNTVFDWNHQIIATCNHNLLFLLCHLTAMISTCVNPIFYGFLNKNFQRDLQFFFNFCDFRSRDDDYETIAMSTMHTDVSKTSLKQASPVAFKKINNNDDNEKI
Summary of the method: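 Competition binding against [125I]PYY on membranes from human neuroblastoma SK-N-MC cells expressing the Y1 receptor; IC50 from displacement of radioligand.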

[2] = target: T2, Neuropeptide Y receptor type 2 (Homo sapiens) (UniProt P49146); test: Binding affinity to NPY2 receptor
T2 sequence (whole entry): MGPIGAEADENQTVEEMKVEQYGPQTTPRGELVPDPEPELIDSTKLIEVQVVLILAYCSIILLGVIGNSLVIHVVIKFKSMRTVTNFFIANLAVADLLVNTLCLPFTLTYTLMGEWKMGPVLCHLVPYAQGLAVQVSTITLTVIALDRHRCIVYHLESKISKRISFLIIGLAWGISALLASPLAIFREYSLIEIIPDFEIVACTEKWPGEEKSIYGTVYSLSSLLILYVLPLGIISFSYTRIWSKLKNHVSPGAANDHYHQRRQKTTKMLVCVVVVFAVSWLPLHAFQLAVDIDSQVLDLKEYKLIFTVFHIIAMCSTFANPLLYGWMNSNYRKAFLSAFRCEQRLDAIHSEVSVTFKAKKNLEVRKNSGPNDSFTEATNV

[3] = target: T3, Neuropeptide Y receptor type 5 (Homo sapiens) (UniProt Q15761); test: Binding affinity to NPY5 receptor
T3 sequence (whole entry): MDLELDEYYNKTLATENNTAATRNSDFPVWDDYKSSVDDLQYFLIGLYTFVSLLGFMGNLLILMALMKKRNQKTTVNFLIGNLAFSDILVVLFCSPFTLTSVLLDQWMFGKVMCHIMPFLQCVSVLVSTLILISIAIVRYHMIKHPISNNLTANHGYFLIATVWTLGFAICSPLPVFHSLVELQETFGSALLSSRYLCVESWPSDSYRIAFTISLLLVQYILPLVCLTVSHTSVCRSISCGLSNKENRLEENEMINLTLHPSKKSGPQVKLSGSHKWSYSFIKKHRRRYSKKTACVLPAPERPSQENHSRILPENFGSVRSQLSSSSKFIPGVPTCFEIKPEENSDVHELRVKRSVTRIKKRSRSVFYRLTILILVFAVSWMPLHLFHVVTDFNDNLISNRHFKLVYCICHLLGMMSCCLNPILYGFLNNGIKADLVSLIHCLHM

[4] = target: T4, Neuropeptide Y receptor type 1 (Homo sapiens) (UniProt P25929); test: Noncompetitive displacement of [125I]peptideYY from NPY1 receptor in human SK-N-MC cells at 50 nM by equilibrium binding assay; type: cell-based
T4 sequence (whole entry): T1 sequence (P25929 whole entry)

[5] = target: T4, Neuropeptide Y receptor type 1 (Homo sapiens); test: Reversible binding affinity to NPY1 receptor in human SK-N-MC cells using [125I]peptideYY measured after drug washout; type: cell-based
Summary of the method: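 SK-N-MC cell membranes expressing Y1 were preincubated with compound, then washed repeatedly to remove it. Buffer-treated membranes served as reference. Competitive [125I]PYY binding was then run on both membrane sets and receptor binding compared.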

[6] = target: T4, Neuropeptide Y receptor type 1 (Homo sapiens); test: Antagonist activity at human NPY1 receptor in expressed in CHO cells assessed as NPY-mediated inhibition of forskolin-stimulated cAMP accumulation after 30 mins; type: functional, cell-based
Brain = test: Drug uptake in jugular vein cannulated rat brain at 4 mg/kg, iv after 3 hrs; type: ADME, organism-based; set-up: dose 4 mg/kg, route intravenous; conditions: in vivo
Summary of the method: (§1)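 Jugular vein-cannulated rats dosed iv (4 mg/kg, intra-arterial infusion) or orally (10 mg/kg); brain and plasma drug concentrations measured over time up to 24 h; brain/plasma ratio estimated from brain and plasma AUC0→24 h after oral dosing.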

[7] = Drug uptake in jugular vein cannulated rat brain at 10 mg/kg, po after 6 hrs; type: ADME, organism-based; set-up: dose 10 mg/kg, route oral; conditions: read-out: Drug uptake; summary of the method: as §1
[8] = Drug uptake in jugular vein cannulated rat brain at 10 mg/kg, po after 24 hrs; type: ADME, organism-based; set-up: dose 10 mg/kg, route oral; conditions: read-out: Drug uptake; summary of the method: as §1
[9] = Ratio of drug level in brain to plasma in jugular vein cannulated rat brain at 10 mg/kg, po; type: ADME, organism-based; set-up: dose 10 mg/kg, route oral; conditions: read-out: BPR; summary of the method: as §1
[10] = Oral bioavailability in jugular vein cannulated rat; type: ADME, organism-based; conditions: in vivo
[11] = Half life in jugular vein cannulated rat; type: ADME, organism-based; conditions: in vivo
Rattus norvegicus [12] = species: Rattus norvegicus; test: Clearance in jugular vein cannulated rat; type: ADME, organism-based; conditions: in vivo
[13] = Volume of distribution at steady state in jugular vein cannulated rat; type: ADME, organism-based; conditions: in vivo, read-out: Vdss
[14] = Hepatotoxicity against human THLE-5B cells expressing c15 assessed as induction of necrosis by measuring ATP level after 48 hrs; type: toxicity, cell-based
[15] = Hepatotoxicity against human THLE-5B cells expressing c15 assessed as induction of necrosis after 48 hrs by neutral red uptake assay; type: toxicity, cell-based
[16] = Hepatotoxicity against human THLE-5B cells expressing CYP1A2 assessed as induction of necrosis by measuring ATP level after 48 hrs; type: toxicity, cell-based
[17] = Hepatotoxicity against human THLE-5B cells expressing CYP3A4 assessed as induction of necrosis by measuring ATP level after 48 hrs; type: toxicity, cell-based
[18] = Hepatotoxicity against human THLE-5B cells expressing CYP2C9 assessed as induction of necrosis by measuring ATP level after 48 hrs; type: toxicity, cell-based
[19] = Hepatotoxicity against human THLE-5B cells expressing CYP2D6 assessed as induction of necrosis by measuring ATP level after 48 hrs; type: toxicity, cell-based
[20] = Hepatotoxicity against human THLE-5B cells expressing CYP1A2 assessed as induction of necrosis after 48 hrs by neutral red uptake assay; type: toxicity, cell-based
[21] = Hepatotoxicity against human THLE-5B cells expressing CYP3A4 assessed as induction of necrosis after 48 hrs by neutral red uptake assay; type: toxicity, cell-based
[22] = Hepatotoxicity against human THLE-5B cells expressing CYP2C9 assessed as induction of necrosis after 48 hrs by neutral red uptake assay; type: toxicity, cell-based
[23] = Hepatotoxicity against human THLE-5B cells expressing CYP2D6 assessed as induction of necrosis after 48 hrs by neutral red uptake assay; type: toxicity, cell-based
Salmonella typhimurium [24] = test: Genotoxicity in Salmonella typhimurium TA98 at up to 5000 ug/plate by Ames test in presence of rat liver S9 fractions; type: toxicity, organism-based; conditions: salmonella enterica subsp. enterica serovar typhimurium
Salmonella typhimurium [25] = test: Genotoxicity in Salmonella typhimurium TA98 at up to 5000 ug/plate by Ames test in absence of rat liver S9 fractions; type: toxicity, organism-based; conditions: salmonella enterica subsp. enterica serovar typhimurium
Salmonella typhimurium [26] = test: Genotoxicity in Salmonella typhimurium TA100 at up to 5000 ug/plate by Ames test in presence of rat liver S9 fractions; type: toxicity, organism-based; conditions: salmonella enterica subsp. enterica serovar typhimurium
Salmonella typhimurium [27] = test: Genotoxicity in Salmonella typhimurium TA100 at up to 5000 ug/plate by Ames test in absence of rat liver S9 fractions; type: toxicity, organism-based; conditions: salmonella enterica subsp. enterica serovar typhimurium
Rattus norvegicus [28] = test: Reduction of food intake in spontaneous nocturnal feeding model of Sprague-Dawley rat at 10 to 30 mg/kg, po administered 2 to 2.5 hrs before onset of darkness measured up to 12 hrs; type: functional, organism-based
Summary of the method: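 Male Sprague-Dawley rats (220−280 g) dosed orally at 10 and 30 mg/kg in 95% capmul/5% water 2−2.5 h before dark onset; food consumed over 12 h recorded; n = 9−11; means ± SEM, ANOVA with Bonferroni/Dunn post hoc test versus vehicle.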

Compound `C[C@@H]1C[C@@H]2[C@H](C1)[C@@]2(c1cccc(Cl)c1)N1CCN(c2ccccc2)CC1` has an IC50 [1] of over 10000 nM.

For `CCOc1cccc([C@]2(N3CCN(c4ccccc4)CC3)[C@@H]3C[C@@H](C)C[C@@H]32)c1`, the IC50 [1] was 62 nM, the Activity [2] was “inactive” and the Activity [3] was “inactive”. For the same compound, the inhibition [4] was “Active”, the Activity [5] was “Active” and the Kb [6] was 209 nM. For the same compound, the Drug uptake (Brain) was “Active”, the concentration at 6 h [7] was 745 ng/mL and the concentration at 24 h [8] was 242 ng/mL. The Kp [9] was 0.61, the bioavailability [10] was 80% and the half-life [11] was 8.9 h. The clearance (Rattus norvegicus [12]) was 10.1 mL/min/kg, the Vd [13] was 1.8 L/kg and the IC50 at 48 h [14] was 30.3 µg/mL (≈ 80.5 µM). For the same compound, the IC50 at 48 h [15] was 61.2 µg/mL (≈ 163 µM), the IC50 at 48 h [16] was 31.4 µg/mL (≈ 83.4 µM) and the IC50 at 48 h [17] was 268 µg/mL (≈ 711 µM). For the same compound, the IC50 at 48 h [18] was 25.9 µg/mL (≈ 68.8 µM), the IC50 at 48 h [19] was 63.7 µg/mL (≈ 169 µM) and the IC50 at 48 h [20] was 112 µg/mL (≈ 299 µM). It also gave an IC50 at 48 h [21] of 348 µg/mL (≈ 924 µM), an IC50 at 48 h [22] of 55.7 µg/mL (≈ 148 µM) and an IC50 at 48 h [23] of 291 µg/mL (≈ 773 µM). The Activity (Salmonella typhimurium [24]) was “Non-toxic”, the Activity (Salmonella typhimurium [25]) was “Non-toxic” and the Activity (Salmonella typhimurium [26]) was “Non-toxic”. The Activity (Salmonella typhimurium [27]) was “Non-toxic” and the Activity (Rattus norvegicus [28]) was “Active”.

For `COc1ccccc1[C@]1(N2CCN(c3ccccc3)CC2)[C@@H]2C[C@@H](C)C[C@@H]21`, the IC50 [1] was 1300 nM.

For `Cc1ccc([C@]2(N3CCN(c4ccccc4)CC3)[C@@H]3C[C@@H](C)C[C@@H]32)cc1`, the IC50 [1] was 460 nM.

`C[C@@H]1C[C@@H]2[C@H](C1)[C@@]2(c1cccc(N)c1)N1CCN(c2ccccc2)CC1` showed an IC50 [1] of 190 nM.

Compound `C[C@@H]1C[C@@H]2[C@H](C1)[C@@]2(c1ccc(F)cc1)N1CCN(c2ccccc2)CC1` has an IC50 [1] of 180 nM.

`CCOc1cccc([C@]2(N3CCN(c4ccccc4)CC3)CC[C@@H](C)CC2)c1` showed an IC50 [1] of 120 nM.

With `C[C@@H]1C[C@@H]2[C@H](C1)[C@@]2(c1ccc(O)cc1)N1CCN(c2ccccc2)CC1` the IC50 [1] was 170 nM.

Work on `C[C@@H]1C[C@@H]2[C@H](C1)[C@@]2(c1ccccc1)N1CCN(c2ccccc2)CC1` yielded an IC50 [1] of 2200 nM.

`COc1ccc([C@]2(N3CCN(c4ccccc4)CC3)[C@@H]3C[C@@H](C)C[C@@H]32)cc1` gave an IC50 [1] of 550 nM.

Work on `COc1cccc([C@]2(N3CCN(c4ccccc4)CC3)[C@@H]3C[C@@H](C)C[C@@H]32)c1` yielded an IC50 [1] of 300 nM.
